Experiments:
Assay type in all cases: ADME, organism-based
[1] = Biodistribution in NMRI mouse urine at 3.7 MBq/mL, iv after 2 mins by gamma counting; details: in vivo
How it was run: (§1)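 Male NMRI mice (30-40 g) under isoflurane (1.5-2.5% in oxygen) got 0.1 mL of HPLC-purified tracer diluted with 0.9% NaCl to 3.7 MBq/mL (ethanol ≤10%) via tail vein. Mice were decapitated at 2 or 60 min p.i., and organs, blood and urine were weighed and γ-counted. Values are background-corrected %ID or %ID/g, with blood mass taken as 7% of body mass.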

Kidney [2] = assay: Biodistribution in NMRI mouse kidney at 3.7 MBq/mL, iv after 60 mins by gamma counting; details: in vivo, 1 h; how it was run: as §1
Kidney [3] = assay: Biodistribution in NMRI mouse kidney assessed per gram of tissue at 3.7 MBq/mL, iv after 2 mins by gamma counting; details: in vivo; how it was run: as §1
Kidney [4] = assay: Biodistribution in NMRI mouse kidney assessed per gram of tissue at 3.7 MBq/mL, iv after 60 mins by gamma counting; details: in vivo, 1 h; how it was run: as §1
Kidney [5] = assay: Drug level in NMRI mouse kidney assessed as standard uptake value at 3.7 MBq/mL, iv after 2 mins by gamma counting; details: in vivo
How it was run: (§2)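 Male NMRI mice (30-40 g) were anaesthetised with isoflurane. Each received 0.1 mL of HPLC-purified tracer, diluted in 0.9% NaCl to 3.7 MBq/mL (ethanol ≤10%), via a tail vein. Mice were decapitated at 2 or 60 min. Organs were dissected, weighed and γ-counted with background correction. SUV = (organ cpm/organ weight)/(total recovered counts/body weight). Blood mass was taken as 7% of body mass.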

Kidney [6] = assay: Drug level in NMRI mouse kidney assessed as standard uptake value at 3.7 MBq/mL, iv after 60 mins by gamma counting; details: in vivo, 1 h; how it was run: as §2
Liver [7] = assay: Biodistribution in NMRI mouse liver at 3.7 MBq/mL, iv after 2 mins by gamma counting; details: in vivo; how it was run: as §1
Liver [8] = assay: Biodistribution in NMRI mouse liver assessed per gram of tissue at 3.7 MBq/mL, iv after 60 mins by gamma counting; details: in vivo, 1 h; how it was run: as §1
Liver [9] = assay: Drug level in NMRI mouse liver assessed as standard uptake value at 3.7 MBq/mL, iv after 2 mins by gamma counting; details: in vivo; how it was run: as §2
Liver [10] = assay: Drug level in NMRI mouse liver assessed as standard uptake value at 3.7 MBq/mL, iv after 60 mins by gamma counting; details: in vivo, 1 h; how it was run: as §2
[11] = Biodistribution in NMRI mouse spleen/pancreas at 3.7 MBq/mL, iv after 2 mins by gamma counting; details: in vivo; how it was run: as §1
[12] = Biodistribution in NMRI mouse spleen/pancreas assessed per gram of tissue at 3.7 MBq/mL, iv after 2 mins by gamma counting; details: in vivo; how it was run: as §1
[13] = Biodistribution in NMRI mouse spleen/pancreas assessed per gram of tissue at 3.7 MBq/mL, iv after 60 mins by gamma counting; details: in vivo, 1 h; how it was run: as §1
[14] = Drug level in NMRI mouse spleen/pancreas assessed as standard uptake value at 3.7 MBq/mL, iv after 2 mins by gamma counting; details: in vivo; how it was run: as §2
[15] = Drug level in NMRI mouse spleen/pancreas assessed as standard uptake value at 3.7 MBq/mL, iv after 60 mins by gamma counting; details: in vivo, 1 h; how it was run: as §2
Lung [16] = assay: Biodistribution in NMRI mouse lung at 3.7 MBq/mL, iv after 2 mins by gamma counting; details: in vivo; how it was run: as §1
Lung [17] = assay: Biodistribution in NMRI mouse lung at 3.7 MBq/mL, iv after 60 mins by gamma counting; details: in vivo, 1 h; how it was run: as §1
Lung [18] = assay: Biodistribution in NMRI mouse lung assessed per gram of tissue at 3.7 MBq/mL, iv after 60 mins by gamma counting; details: in vivo, 1 h; how it was run: as §1
Lung [19] = assay: Drug level in NMRI mouse lung assessed as standard uptake value at 3.7 MBq/mL, iv after 2 mins by gamma counting; details: in vivo; how it was run: as §2
Lung [20] = assay: Drug level in NMRI mouse lung assessed as standard uptake value at 3.7 MBq/mL, iv after 60 mins by gamma counting; details: in vivo, 1 h; how it was run: as §2
Heart [21] = assay: Biodistribution in NMRI mouse heart at 3.7 MBq/mL, iv after 2 mins by gamma counting; details: in vivo; how it was run: as §1
Heart [22] = assay: Biodistribution in NMRI mouse heart assessed per gram of tissue at 3.7 MBq/mL, iv after 2 mins by gamma counting; details: in vivo; how it was run: as §1
Heart [23] = assay: Biodistribution in NMRI mouse heart assessed per gram of tissue at 3.7 MBq/mL, iv after 60 mins by gamma counting; details: in vivo, 1 h; how it was run: as §1
Heart [24] = assay: Drug level in NMRI mouse heart assessed as standard uptake value at 3.7 MBq/mL, iv after 2 mins by gamma counting; details: in vivo; how it was run: as §2
Intestine [25] = assay: Biodistribution in NMRI mouse intestine at 3.7 MBq/mL, iv after 2 mins by gamma counting; details: in vivo; how it was run: as §1
Intestine [26] = assay: Biodistribution in NMRI mouse intestine at 3.7 MBq/mL, iv after 60 mins by gamma counting; details: in vivo, 1 h; how it was run: as §1
Stomach [27] = assay: Biodistribution in NMRI mouse stomach at 3.7 MBq/mL, iv after 2 mins by gamma counting; details: in vivo; how it was run: as §1
Stomach [28] = assay: Biodistribution in NMRI mouse stomach at 3.7 MBq/mL, iv after 60 mins by gamma counting; details: in vivo, 1 h; how it was run: as §1
[29] = Biodistribution in NMRI mouse cerebrum at 3.7 MBq/mL, iv after 2 mins by gamma counting; details: in vivo; how it was run: as §1
[30] = Biodistribution in NMRI mouse cerebrum at 3.7 MBq/mL, iv after 60 mins by gamma counting; details: in vivo, 1 h; how it was run: as §1
[31] = Biodistribution in NMRI mouse cerebrum assessed per gram of tissue at 3.7 MBq/mL, iv after 2 mins by gamma counting; details: in vivo; how it was run: as §1
[32] = Biodistribution in NMRI mouse cerebrum assessed per gram of tissue at 3.7 MBq/mL, iv after 60 mins by gamma counting; details: in vivo, 1 h; how it was run: as §1
[33] = Drug level in NMRI mouse cerebrum assessed as standard uptake value at 3.7 MBq/mL, iv after 2 mins by gamma counting; details: in vivo; how it was run: as §2
[34] = Drug level in NMRI mouse cerebrum assessed as standard uptake value at 3.7 MBq/mL, iv after 60 mins by gamma counting; details: in vivo, 1 h; how it was run: as §2
Cerebellum [35] = assay: Biodistribution in NMRI mouse cerebellum at 3.7 MBq/mL, iv after 60 mins by gamma counting; details: in vivo, 1 h; how it was run: as §1
Cerebellum [36] = assay: Biodistribution in NMRI mouse cerebellum assessed per gram of tissue at 3.7 MBq/mL, iv after 60 mins by gamma counting; details: in vivo, 1 h; how it was run: as §1
Cerebellum [37] = assay: Drug level in NMRI mouse cerebellum assessed as standard uptake value at 3.7 MBq/mL, iv after 2 mins by gamma counting; details: in vivo; how it was run: as §2
Cerebellum [38] = assay: Drug level in NMRI mouse cerebellum assessed as standard uptake value at 3.7 MBq/mL, iv after 60 mins by gamma counting; details: in vivo, 1 h; how it was run: as §2
Blood [39] = assay: Biodistribution in NMRI mouse blood at 3.7 MBq/mL, iv after 2 mins by gamma counting; details: in vivo; how it was run: as §1
Blood [40] = assay: Biodistribution in NMRI mouse blood at 3.7 MBq/mL, iv after 60 mins by gamma counting; details: in vivo, 1 h; how it was run: as §1
Blood [41] = assay: Biodistribution in NMRI mouse blood assessed per gram of tissue at 3.7 MBq/mL, iv after 2 mins by gamma counting; details: in vivo; how it was run: as §1
Blood [42] = assay: Drug level in NMRI mouse blood assessed as standard uptake value at 3.7 MBq/mL, iv after 2 mins by gamma counting; details: in vivo; how it was run: as §2
Blood [43] = assay: Drug level in NMRI mouse blood assessed as standard uptake value at 3.7 MBq/mL, iv after 60 mins by gamma counting; details: in vivo, 1 h; how it was run: as §2

With `CNc1ccc2nc(-c3ccc([18F])cc3)sc2c1` as the compound, how does the Drug uptake [1] read?
Its Drug uptake is 0.2%.

What about the Drug uptake (Kidney [2]) of the same compound?
The Drug uptake was 3.2%.

And the Drug uptake (Kidney [3])?
The Drug uptake was 12.6%.

What about the Drug uptake (Kidney [4]) of the same compound?
The Drug uptake was 4.6%.

And the SUV (Kidney [5])?
Its SUV is 4.3.

And the SUV (Kidney [6])?
Its SUV is 1.6.

And the Drug uptake (Liver [7])?
The Drug uptake was 42.4%.

What about the Drug uptake (Liver [8]) of the same compound?
The Drug uptake was 8.3%.

What about the SUV (Liver [9]) of the same compound?
Its SUV is 7.

What about the SUV (Liver [10]) of the same compound?
Its SUV is 2.8.

What about the Drug uptake [11] of the same compound?
The Drug uptake was 1.4%.

And the Drug uptake [12]?
Its Drug uptake is 5.9%.

What about the Drug uptake [13] of the same compound?
Its Drug uptake is 0.9%.

And the SUV [14]?
Its SUV is 2.

And the SUV [15]?
Its SUV is 0.3.

And the Drug uptake (Lung [16])?
Its Drug uptake is 1.8%.

And the Drug uptake (Lung [17])?
The Drug uptake was 0.3%.

What about the Drug uptake (Lung [18]) of the same compound?
The Drug uptake was 1.4%.

And the SUV (Lung [19])?
Its SUV is 2.5.

What about the SUV (Lung [20]) of the same compound?
The SUV was 0.5.

And the Drug uptake (Heart [21])?
Its Drug uptake is 0.8%.

What about the Drug uptake (Heart [22]) of the same compound?
The Drug uptake was 5.8%.

What about the Drug uptake (Heart [23]) of the same compound?
The Drug uptake was 1%.

And the SUV (Heart [24])?
Its SUV is 2.

What about the Drug uptake (Intestine [25]) of the same compound?
The Drug uptake was 11%.

What about the Drug uptake (Intestine [26]) of the same compound?
Its Drug uptake is 37.2%.

And the Drug uptake (Stomach [27])?
Its Drug uptake is 2.3%.

What about the Drug uptake (Stomach [28]) of the same compound?
The Drug uptake was 1.6%.

And the Drug uptake [29]?
Its Drug uptake is 3.42%.

What about the Drug uptake [30] of the same compound?
The Drug uptake was 0.44%.

What about the Drug uptake [31] of the same compound?
Its Drug uptake is 12.13%.

And the Drug uptake [32]?
The Drug uptake was 1.39%.

What about the SUV [33] of the same compound?
Its SUV is 4.1.

What about the SUV [34] of the same compound?
The SUV was 0.48.

And the Drug uptake (Cerebellum [35])?
The Drug uptake was 0.12%.

And the Drug uptake (Cerebellum [36])?
The Drug uptake was 1.26%.

And the SUV (Cerebellum [37])?
The SUV was 3.97.

What about the SUV (Cerebellum [38]) of the same compound?
The SUV was 0.44.

And the Drug uptake (Blood [39])?
The Drug uptake was 1.5%.

What about the Drug uptake (Blood [40]) of the same compound?
Its Drug uptake is 2.2%.

And the Drug uptake (Blood [41])?
Its Drug uptake is 0.7%.

What about the SUV (Blood [42]) of the same compound?
Its SUV is 0.2.

What about the SUV (Blood [43]) of the same compound?
The SUV was 0.3.

Reference: ChEMBL document CHEMBL1154674, “Synthesis and evaluation of three 18F-labeled aminophenylbenzothiazoles as amyloid imaging agents” (J Med Chem, 2009)
